Screening results deposited in PubChem by several laboratories.
An excerpt weighted towards active compounds, which were near 4.9% of everything screened.
STAT1 activator: STAT1 signaling activation | 200,000 compounds, 2.6% hits | NIH 3T3 STAT1-luciferase reporter, IFN-gamma, luminescence; 100% = IFN-gamma alone, no compound | activation (% of control), % at 5.5 µM;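 active means activation above the screen-wide mean activation plus 3 SD, cut at about 130% in these data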;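 further: raw ratio to IFN-gamma control signal so 100% means no change and 0% no light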
STAT3 inh-1: STAT3 signaling inhibition | U3A cells, IL-6 STAT3-luciferase reporter, luminescence; host cell line lacks STAT1 | inhibition, % at 5.5 µM | 190,000 compounds, 0.89% hits | AID 862;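 active means inhibition above the mean inhibition across all screened compounds plus 3 SD, cut at about 44% in these data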;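 further: 0% = DMSO only wells and 100% = 100 µM nifuroxazide control wells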
APP 5'UTR act: APP 5'UTR luciferase reporter activation; SH-SY5Y APP 5'UTR luciferase reporter, luminescence; zero percent = DMSO vehicle wells; activation, % at 2 µM; 190,000 compounds, 1% hits; AID 1276;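 active means activation above a set limit, based on mean plus 3 SD of controls, cut at about 140% in these data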
STAT1 inh: reduces IFN-gamma driven STAT1 reporter signal | 200,000 compounds, 0.35% hits | inhibition, % at 5.5 µM | NIH 3T3 STAT1-luciferase reporter, luminescence;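 active means inhibition above a set limit, the mean inhibition across all tested compounds plus 3 SD, cut at about 34% in these data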;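 further: 0% = IFN-gamma with DMSO and 100% = IFN-gamma with 300 µM nifuroxazide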
STAT3 act: activators of IL-6 induced STAT3 signaling | U3A cells, IL-6 STAT3-luciferase reporter, luminescence; 100% = signal with IL-6 EC80 alone | activation (% of control), % at 5.6 µM | 190,000 compounds, 0.91% hits | AID 871;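 active means activation above the screen-wide mean of compound activation plus 3 SD, cut at about 130% in these data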;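 further: 0% = background luminescence of wells with medium and substrate only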
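Test system: Human STAT1-deficient U3A cells with stable STAT3-luciferase reporter | Also added: Interleukin-6, 33 ng/mL | Timing: Compound pre-incubation 1 h before IL-6, then 6 h stimulation at 37 °C | Technique: Luciferase reporter luminescence | Read-out: Percent of IL-6-only median luminescence | Benchmarks: IL-6-only wells as 100% reference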
NF-kB expr up: raises NF-kB expression in human neuronal cells | NF-kB reporter expression; stronger effect = higher value | AID 1239 | fold change at 12.5 µM | 190,000 compounds, 1.6% hits; in the data active means fold change above about 3.3
STAT3 inh-2: confirmation of STAT3 signaling inhibitors; inhibition, % at 5.7 µM; U3A cells, IL-6 STAT3 luciferase reporter, luminescence; cell line lacks STAT1; 1,200 compounds, 45% hits; shares compounds with STAT3 inh-1;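 active means inhibition above the hit cutoff computed for the primary STAT3 screen, cut at about 44% in these data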;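 further: 0% = IL-6 plus DMSO and 100% = IL-6 plus nifuroxazide control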
NFkB inh STAT3ct: inhibits NF-kappaB, counter-screen to STAT3 inhibitors. shares compounds with STAT3 inh-1. HEK293T NF-kB luciferase reporter, TNF-alpha induced. inhibition, % at 5.7 µM. 1,200 compounds, 36% hits;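 active means inhibition above the mean of solvent-only control wells plus 3 SD, cutoff set per campaign, cut at about 13% in these data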;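 further: 0% = TNF-alpha with DMSO and 100% = TNF-alpha with MG high control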
STAT1 inh 2: counter-screen for STAT3 inhibitors: STAT1 inhibition; AID 1317; NIH 3T3 STAT1-luciferase reporter, IFN-gamma induced, luminescence; 1,200 compounds, 27% hits; shares compounds with STAT3 inh-1; inhibition, % at 5.7 µM;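 active means inhibition above the mean plus 3 SD of solvent-only control wells, limit set per screening run, cut at about 16% in these data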;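 further: 0% = DMSO with IFN-gamma and 100% = nifuroxazide control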
* marks the source's active call; other numbers are inactive results; · = no result shown.

SMILES	STAT1 activator	STAT3 inh-1	APP 5'UTR act	STAT1 inh	STAT3 act	NF-kB expr up	STAT3 inh-2	NFkB inh STAT3ct	STAT1 inh 2
Cc1c(C(=O)NN2CCOCC2)oc2c1ccc1ccccc12	102.9	16.2	-6.8	-5.0	94.4	0.99	·	·	·
COC(=O)c1nn(-c2ccc3c(c2)CCN3C(C)=O)cc1O	88.8	100.5*	-22.8	12.3	13.8	0.91	84.5*	-9.7	-26.9
Cc1ccc(Cn2ncc3c(N4CCN(c5ccc(C)cc5)CC4)ncnc32)cc1	95.6	68.9*	-11.4	4.8	46.5	1.13	63.0*	20.1*	7.5
CN(C)/C=C1\C(=O)N(c2ccc(Cl)cc2)CS1(=O)=O	128.2	3.7	24.3	-30.8	102.0	2.05	·	·	·
CC(C)(C)C(=O)Nc1cccc(-c2nc3ccccc3c(=O)o2)c1	76.5	33.0	6.0	25.8	74.5	1.48	·	·	·
O=C(Nc1ccc(N2CCN(C(=O)c3ccco3)CC2)c(Cl)c1)c1cc2ccccc2o1	99.8	47.8*	75.0	9.3	62.4	0.29	47.8*	10.8	3.9
Cc1cc(C)c(C#N)c(SCc2nnc(-c3ccccc3)o2)n1	89.0	66.6*	43.8	12.3	45.9	0.23	12.5	-3.2	-85.7
C=CCNc1nc2c(c(=O)n(C)c(=O)n2C)n1CCCCCC	74.1	54.4*	-16.0	28.1	54.6	0.8	64.3*	14.9*	29.7*
COc1ccc(CN2CCCC(CNC(=O)c3ccc(F)cc3)C2)c(C)c1C (stereo unspecified)	91.5	4.1	-20.1	7.4	98.5	1.22	·	·	·
C/C(N)=C(/C#N)C(=O)COC(=O)c1ccc(C#N)cc1	105.7	-7.5	6.8	-7.7	107.8	0.87	·	·	·
O=C(NC(=S)NCC1CCCO1)C(c1ccccc1)c1ccccc1 (stereo unspecified)	102.5	12.0	-7.5	-2.8	93.8	1.18	·	·	·
CCN(CC)c1ccc(C(=S)NCc2ccccc2)cc1	87.9	9.4	17.2	11.1	97.8	1.24	·	·	·
CCCOc1ccc(Cn2cnc3ccccc32)cc1	86.6	47.6*	-1.6	14.5	62.5	0.68	28.7	-1.1	7.3
COc1ccc(NC(=O)C(C)N2c3cccc4cccc(c34)S2(=O)=O)cc1OC (stereo unspecified)	74.0	46.1*	-1.7	28.4	63.6	0.75	35.8	4.3	22.2*
Cc1cc(NC(=O)c2ccc3c(c2)OCCO3)no1	93.2	74.5*	105.8	8.6	41.3	3.97*	41.3	6.3	-11.0
Cc1sc2ncnc(Sc3ccccc3C(=O)O)c2c1C	103.1	7.4	15.4	-5.2	102.9	0.88	·	·	·
O=C(Nc1cccc2ncccc12)c1cc2ccccc2o1	104.5	20.7	3.4	-6.7	86.1	1.24	·	·	·
CC(=O)c1cccc(N=c2scc(-c3ccc(S(=O)(=O)N4CCOCC4)cc3)n2CCO)c1	78.8	75.2*	-17.1	24.2	37.7	1.07	77.5*	26.9*	25.3*
Clc1ccc(-c2nnc(-c3ccccc3)o2)c(Cl)c1	103.8	58.6*	119.4	-4.2	55.8	4.97*	33.8	-5.2	-77.3
Cc1ccc(NC(=O)Nc2ccnc(-c3cccnc3)n2)cc1	82.2	66.2*	-82.7	19.0	49.0	0.96	70.2*	1.5	22.7*
COC(=O)c1ccc(COC(=O)c2[nH]c(C)c(C(C)=O)c2C)o1	78.6	46.8*	-1.2	23.6	61.6	0.88	51.9*	11.2	5.2
CCCOc1ccc(C(=O)Nc2ccc(N(C)C)cc2)cc1	118.8	46.6*	4.8	-20.7	67.3	1.44	29.8	-15.3	-41.8
CCO[C@@H]1OC(C(=O)N2CCN(Cc3ccc4c(c3)OCO4)CC2)=C[C@H](C2CC2)[C@H]1CCCO	94.6	·	-1.1	7.3	·	1.03	·	·	·
CCC(C)NC(=S)Nc1ccc(C(=O)OC)cc1 (stereo unspecified)	88.4	55.1*	25.7	13.1	55.6	·	52.7*	10.8	5.7
CCn1c(COc2ccccc2Cl)nnc1SCC(=O)Nc1ncccc1C	103.6	3.3	5.2	-4.1	97.4	1.13	·	·	·
SMILES	STAT1 activator	STAT3 inh-1	APP 5'UTR act	STAT1 inh	STAT3 act	NF-kB expr up	STAT3 inh-2	NFkB inh STAT3ct	STAT1 inh 2
Cc1cccc(Nc2nc(-c3c(C)nc4ccccn34)cs2)c1	89.0	58.0*	-2.7	12.3	56.4	0.64	62.3*	17.8*	15.6
CC(C)(C)NC(=O)COC(=O)c1snc(C(=O)NC2CCCCC2)c1N	100.5	76.4*	2.0	-0.5	36.0	0.9	72.1*	22.2*	1.3
CC(=O)Nc1cccc(C(=O)N/N=C/c2ccc(C)o2)c1	94.6	7.9	6.6	4.0	95.2	1.19	·	·	·
Oc1ccc(-c2cn3cc(C(F)(F)F)ccc3n2)cc1	97.8	83.4*	228.7*	2.4	29.5	13.3*	80.5*	38.9*	18.1*
N/C(=N\OC(=O)Cc1cccs1)c1cccc([N+](=O)[O-])c1	114.5	9.2	4.1	-15.8	99.3	1.56	·	·	·
Cc1cc(NC(=O)Cc2ccccc2)c2ccccc2n1	69.9	71.7*	6.2	32.3	40.0	1.04	69.1*	22.2*	25.0*
Nc1nc2c(Cl)ccc(Cl)c2s1	83.9	45.6*	-5.7	15.7	64.6	1.16	40.5	-7.1	-14.3
CN(N)C(=S)Nc1ccc(Cl)cc1	95.6	0.3	-16.2	4.4	106.5	1.32	·	·	·
CCC(=O)Nc1cccc(-c2nc3ccccc3o2)c1	109.1	7.6	-12.8	-9.8	95.4	1.47	·	·	·
COc1ccc(CNc2cc(C)nc3ncnn23)c(OC)c1	88.0	67.0*	3.5	13.1	44.6	0.79	52.1*	16.7*	17.4*
COc1ccccc1C(=O)NC(=S)N1CCCc2ccccc21	108.9	-12.8	58.8	-9.9	121.3	0.56	·	·	·
O=C(C1CCCN(CCCc2ccccc2)C1)N1CCCCC1 (stereo unspecified)	102.3	-7.9	21.8	-2.6	109.0	1.25	·	·	·
CCc1ccc(-c2nc(-c3ccncc3)no2)cc1	116.4	57.0*	167.8*	-17.9	57.5	3.4*	29.1	-14.0	-99.3
O=C(Nc1nc2c(s1)CCCC2)C1COc2ccccc2O1 (stereo unspecified)	82.1	72.8*	147.3*	20.0	43.4	1.92	33.9	-7.6	-103.9
Cc1ccsc1/C=C1\CCc2ccccc2C1=O	70.7	78.2*	138.0*	31.7	34.5	3.55*	48.3*	10.7	-40.4
CSC1=NC(=O)/C(=C\c2cccc3ccccc23)S1	113.7	-18.9	20.9	-14.3	124.8	1.32	·	·	·
